Converted amounts (≈) assume the structure as drawn.
How the values were obtained:
[1] = system: Streptococcus pyogenes; test: Antibacterial activity against Streptococcus pyogenes 51339 assessed as growth inhibition; type: functional
[2] = system: Staphylococcus aureus; test: Antimicrobial activity against Staphylococcus aureus harboring GyrB T173N mutant assessed as growth inhibition; type: functional
[3] = system: Streptococcus pyogenes; test: Antimicrobial activity against Streptococcus pyogenes harboring ParE A53S mutant assessed as growth inhibition; type: functional
[4] = system: Staphylococcus aureus; test: Inhibition of Staphylococcus aureus DNA gyrase ATPase subunit GyrA2/GyrB2 after 60 mins by malachite green staining assay
[5] = system: Staphylococcus aureus; test: Antibacterial activity against Staphylococcus aureus ATCC 29213 assessed as growth inhibition; type: functional
[6] = system: Staphylococcus aureus; test: Antibacterial activity against Staphylococcus aureus ATCC 29213 assessed as growth inhibition in presence of 50% horse serum; type: functional
[7] = system: Haemophilus influenzae; test: Antibacterial activity against Haemophilus influenzae 49247 assessed as growth inhibition; type: functional
[8] = Fraction unbound in mouse plasma by ultracentrifugation; type: ADME, cell-free
Procedure, shortened: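 Compound at 10 µM (1% DMSO) was equilibrated in neat plasma at 37 °C for 60 min. Duplicate aliquots were ultracentrifuged at 250,000g for 4.2 h at 37 °C. Free compound in the plasma-water supernatant was compared with uncentrifuged samples incubated alike. Uncentrifuged samples kept at 20 °C checked degradation, and diltiazem served as stability control. Analysis was by LCMS.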

[9] = system: Staphylococcus aureus; test: Ratio of MIC for Staphylococcus aureus ATCC 29213 assessed as growth inhibition in presence of 50% horse serum to MIC for Staphylococcus aureus ATCC 29213 assessed as growth inhibition; type: functional

Row | Compound | MIC [1] [µg/mL] | MIC [2] [µg/mL] | MIC [3] [µg/mL] | inhibitory concentration [4] [µg/mL] | MIC [5] [µg/mL] | MIC [6] [µg/mL] | MIC [7] [µg/mL] | fraction unbound [8] | Ratio [9]
1 | CCNC(=O)Nc1nc2cc(-c3cnc(C4(O)CCSCC4)nc3)cc(-c3ccccn3)c2s1 | 0.5 (≈ 1.01 µM) | 0.25 (≈ 0.507 µM) | 4 (≈ 8.12 µM) | 0.005 | 0.12 (≈ 0.244 µM) | 1 | 2 (≈ 4.06 µM) |  | 
2 | CCNC(=O)Nc1nc2cc(-c3cnc(C(O)C4CC4)nc3)cc(-c3ccccn3)c2s1 (racemic) | 0.06 (≈ 0.134 µM) | 0.25 (≈ 0.56 µM) | 1 (≈ 2.24 µM) | 0.008 | 0.06 (≈ 0.134 µM) | 0.25 | 0.5 (≈ 1.12 µM) |  | 
3 | CCNC(=O)Nc1nc2cc(-c3cnc(C(O)CN4CCOCC4)nc3)cc(-c3ccccn3)c2s1 (racemic) | 0.12 (≈ 0.237 µM) | 1 (≈ 1.98 µM) | 2 (≈ 3.96 µM) | 0.011 | 0.12 (≈ 0.237 µM) | 0.25 | 2 (≈ 3.96 µM) |  | 
4 | CCNC(=O)Nc1nc2cc(-c3cnc(C(C)(O)CO)nc3)cc(-c3ccccn3)c2s1 (racemic) | 0.12 (≈ 0.266 µM) | 1 (≈ 2.22 µM) | 2 (≈ 4.44 µM) | 0.006 | 0.12 (≈ 0.266 µM) | 0.25 | 0.5 (≈ 1.11 µM) |  | 
5 | CCNC(=O)Nc1nc2cc(-c3cnc(C4(O)CCOCC4)nc3)cc(-c3ccccn3)c2s1 | 0.12 (≈ 0.252 µM) | 0.25 (≈ 0.525 µM) | 2 (≈ 4.2 µM) | 0.005 | 0.06 (≈ 0.126 µM) | 0.12 | 1 (≈ 2.1 µM) |  | 
6 | CCNC(=O)Nc1nc2cc(-c3cnc(C(C)(C)O)nc3)cc(-c3cc(CN4CC[C@H](F)C4)ccn3)c2s1 | 0.06 (≈ 0.112 µM) |  |  | 0.008 | 0.12 (≈ 0.224 µM) | 0.25 | 2 (≈ 3.73 µM) | 0.061 | 
7 | CCNC(=O)Nc1nc2cc(-c3cnc(C(C)(C)O)nc3)cc(-c3cc(CN4CC(OC)C4)ccn3)c2s1 | 0.12 (≈ 0.225 µM) |  |  | 0.011 | 0.12 (≈ 0.225 µM) | 0.25 | 2 (≈ 3.75 µM) | 0.11 | 
8 | CCNC(=O)Nc1nc2cc(-c3cnc([C@@H](O)[C@H](O)C(F)(F)F)nc3)cc(-c3ccccn3)c2s1 (racemic) | 0.12 (≈ 0.238 µM) | 0.25 (≈ 0.496 µM) | 1 (≈ 1.98 µM) | 0.005 | 0.06 (≈ 0.119 µM) | 0.25 | 0.5 (≈ 0.991 µM) |  | 
9 | CCNC(=O)Nc1nc2cc(-c3cnc(CO)nc3)cc(-c3ccccn3)c2s1 | 0.06 (≈ 0.148 µM) | 0.25 (≈ 0.615 µM) | 0.5 (≈ 1.23 µM) |  | 0.03 (≈ 0.0738 µM) | 0.06 | 0.25 (≈ 0.615 µM) |  | 2
10 | CCNC(=O)Nc1nc2cc(-c3cnc(C(O)CC)nc3)cc(-c3ccccn3)c2s1 (racemic) | 0.06 (≈ 0.138 µM) | 0.25 (≈ 0.575 µM) | 1 (≈ 2.3 µM) | 0.006 | 0.06 (≈ 0.138 µM) | 0.25 | 1 (≈ 2.3 µM) |  | 
11 | CCNC(=O)Nc1nc2cc(-c3cnc(C(C)O)nc3)cc(-c3ccccn3)c2s1 (configuration not stated) | 0.06 (≈ 0.143 µM) | 0.25 (≈ 0.595 µM) | 1 (≈ 2.38 µM) |  | 0.03 (≈ 0.0713 µM) | 0.12 | 0.5 (≈ 1.19 µM) |  | 4
12 | CCCC(O)c1ncc(-c2cc(-c3ccccn3)c3sc(NC(=O)NCC)nc3c2)cn1 (racemic) | 0.06 (≈ 0.134 µM) | 0.25 (≈ 0.557 µM) | 2 (≈ 4.46 µM) | 0.007 | 0.03 (≈ 0.0669 µM) | 0.25 | 1 (≈ 2.23 µM) |  | 
13 | CCNC(=O)Nc1nc2cc(-c3cnc(C(C)(C)O)nc3)cc(-c3cc(CN4CC[C@@H](OC)C4)ccn3)c2s1 | 0.25 (≈ 0.456 µM) |  |  | 0.009 | 0.25 (≈ 0.456 µM) | 0.5 | 4 (≈ 7.3 µM) | 0.09 | 
14 | CCNC(=O)Nc1nc2cc(-c3cnc(C4(O)CCCC4)nc3)cc(-c3ccccn3)c2s1 | 0.12 (≈ 0.261 µM) | 0.25 (≈ 0.543 µM) | 2 (≈ 4.34 µM) | 0.005 | 0.03 (≈ 0.0651 µM) | 0.5 | 1 (≈ 2.17 µM) |  | 
15 | CCNC(=O)Nc1nc2cc(-c3cnc(C(O)CO)nc3)cc(-c3ccccn3)c2s1 (racemic) | 0.12 (≈ 0.275 µM) | 2 (≈ 4.58 µM) | 2 (≈ 4.58 µM) | 0.006 | 0.12 (≈ 0.275 µM) | 0.5 | 0.5 (≈ 1.15 µM) |  | 
16 | CCNC(=O)Nc1nc2cc(-c3cnc(C4(O)CCS(=O)(=O)CC4)nc3)cc(-c3ccccn3)c2s1 | 0.25 (≈ 0.477 µM) | 1 (≈ 1.91 µM) | 2 (≈ 3.81 µM) | 0.006 | 0.25 (≈ 0.477 µM) | 0.5 | 1 (≈ 1.91 µM) |  | 
17 | CCNC(=O)Nc1nc2cc(-c3cnc(C(C)(C)O)nc3)cc(-c3cc(CN4CC(O)C4)ccn3)c2s1 | 0.25 (≈ 0.481 µM) |  |  | 0.004 | 1 (≈ 1.92 µM) | 1 | 2 (≈ 3.85 µM) | 0.22 | 
18 | CCNC(=O)Nc1nc2cc(-c3cnc([C@@H](O)[C@@H](C)O)nc3)cc(-c3ccccn3)c2s1 (racemic) | 0.12 (≈ 0.266 µM) | 1 (≈ 2.22 µM) | 1 (≈ 2.22 µM) | 0.007 | 0.25 (≈ 0.555 µM) | 0.25 | 1 (≈ 2.22 µM) |  | 

Row | Compound | MIC [1] [µg/mL] | MIC [2] [µg/mL] | MIC [3] [µg/mL] | inhibitory concentration [4] [µg/mL] | MIC [5] [µg/mL] | MIC [6] [µg/mL] | MIC [7] [µg/mL] | fraction unbound [8] | Ratio [9]
19 | CCNC(=O)Nc1nc2cc(-c3cnc(C(O)C(C)(C)C)nc3)cc(-c3ccccn3)c2s1 (racemic) | 0.12 (≈ 0.259 µM) | 0.25 (≈ 0.54 µM) | 2 (≈ 4.32 µM) | 0.012 | 0.12 (≈ 0.259 µM) | 2 |  |  | 
20 | CCNC(=O)Nc1nc2cc(-c3cnc(C4(O)CCN(C)CC4)nc3)cc(-c3ccccn3)c2s1 | 1 (≈ 2.04 µM) | 8 (≈ 16.3 µM) | 8 (≈ 16.3 µM) | 0.011 | 1 (≈ 2.04 µM) | 0.5 | 8 (≈ 16.3 µM) |  | 
21 | CCNC(=O)Nc1nc2cc(-c3cnc(C(C)(C)O)nc3)cc(-c3cc(CN4CCC(F)(F)C4)ccn3)c2s1 | 0.03 (≈ 0.0542 µM) |  |  | 0.007 | 0.06 (≈ 0.108 µM) | 0.25 | > 16 | 0.041 | 
22 | CCNC(=O)Nc1nc2cc(-c3cnc([C@@H](O)[C@H](O)C(F)F)nc3)cc(-c3ccccn3)c2s1 (racemic) | 0.12 (≈ 0.247 µM) | 0.5 (≈ 1.03 µM) | 1 (≈ 2.06 µM) | 0.004 | 0.06 (≈ 0.123 µM) | 0.25 | 0.25 (≈ 0.514 µM) |  | 
23 | CCNC(=O)Nc1nc2cc(-c3cnc(C4(O)CNC4)nc3)cc(-c3ccccn3)c2s1 | 8 (≈ 17.9 µM) | > 16 | > 16 | 0.029 | > 16 | > 16 | > 16 |  | 
24 | CCNC(=O)Nc1nc2cc(-c3cnc(C4(O)COC4)nc3)cc(-c3ccccn3)c2s1 | 0.12 (≈ 0.268 µM) | 0.5 (≈ 1.11 µM) | 2 (≈ 4.46 µM) | 0.006 | 0.06 (≈ 0.134 µM) | 0.12 | 0.5 (≈ 1.11 µM) |  | 
25 | CCNC(=O)Nc1nc2cc(-c3cnc(C4(O)CCCCC4)nc3)cc(-c3ccccn3)c2s1 | 8 (≈ 16.9 µM) | > 16 | > 16 | 0.054 | 8 (≈ 16.9 µM) |  | > 16 |  | 
26 | CCNC(=O)Nc1nc2cc(-c3cnc(C(C)(C)O)nc3)cc(-c3cc(CN4CCCC4)ccn3)c2s1 | 0.5 (≈ 0.966 µM) |  |  | 0.012 | 0.5 (≈ 0.966 µM) | 0.5 | 4 (≈ 7.73 µM) | 0.067 | 
27 | CCNC(=O)Nc1nc2cc(-c3cnc(C4(O)CCOCC4O)nc3)cc(-c3ccccn3)c2s1 (racemic) | 0.12 (≈ 0.244 µM) | 4 (≈ 8.12 µM) | 2 (≈ 4.06 µM) | 0.009 | 0.5 (≈ 1.02 µM) | 0.5 | 2 (≈ 4.06 µM) |  | 
28 | CCNC(=O)Nc1nc2cc(-c3cnc(C(C)(C)O)nc3)cc(-c3cc(CN4CCC(C)(O)C4)ccn3)c2s1 (configuration not stated) | 0.25 (≈ 0.456 µM) |  |  | 0.008 | 0.5 (≈ 0.913 µM) | 0.25 | 8 (≈ 14.6 µM) | 0.194 | 
29 | CCNC(=O)Nc1nc2cc(-c3cnc(C(C)(C)O)nc3)cc(-c3cc(CNC4CC4)ccn3)c2s1 | 0.12 (≈ 0.238 µM) |  |  | 0.006 | 0.12 (≈ 0.238 µM) | 0.25 | 2 (≈ 3.97 µM) | 0.056 | 
30 | CCNC(=O)Nc1nc2cc(-c3cnc(C(O)(CC)CC)nc3)cc(-c3ccccn3)c2s1 | 0.5 (≈ 1.08 µM) | 1 (≈ 2.16 µM) | 8 (≈ 17.3 µM) | 0.017 | 0.25 (≈ 0.54 µM) | 4 | 8 (≈ 17.3 µM) |  | 
31 | CCNC(=O)Nc1nc2cc(-c3cnc(C(C)(C)O)nc3)cc(-c3cc(CN4CC[C@@H](O)C4)ccn3)c2s1 | 0.25 (≈ 0.468 µM) |  |  | 0.007 | 0.5 (≈ 0.937 µM) | 0.5 | 4 (≈ 7.5 µM) | 0.194 | 
32 | CCNC(=O)Nc1nc2cc(-c3cnc([C@@H](O)[C@@H](O)C(F)(F)F)nc3)cc(-c3ccccn3)c2s1 (racemic) | 0.12 (≈ 0.238 µM) | 0.5 (≈ 0.991 µM) | 1 (≈ 1.98 µM) | 0.004 | 0.12 (≈ 0.238 µM) | 0.25 | 0.5 (≈ 0.991 µM) |  | 
33 | CCNC(=O)Nc1nc2cc(-c3cnc(C(C)(C)O)nc3)cc(-c3cc(CN4CC(C)(O)C4)ccn3)c2s1 | 0.12 (≈ 0.225 µM) |  |  | 0.011 | 0.5 (≈ 0.937 µM) | 0.5 | 4 (≈ 7.5 µM) | 0.223 | 
34 | CCNC(=O)Nc1nc2cc(-c3cnc(C4(O)CCNCC4)nc3)cc(-c3ccccn3)c2s1 | 2 (≈ 4.21 µM) | > 16 | > 16 | 0.01 | 8 (≈ 16.8 µM) | 4 | > 16 |  | 
35 | CCNC(=O)Nc1nc2cc(-c3cnc(C(C)(C)O)nc3)cc(-c3cc(CN4CC[C@@H](F)C4)ccn3)c2s1 | 0.06 (≈ 0.112 µM) |  |  | 0.005 | 0.06 (≈ 0.112 µM) | 0.25 | 1 (≈ 1.87 µM) | 0.063 | 

Source: ChEMBL document CHEMBL3351752, “Discovery and in vivo evaluation of alcohol-containing benzothiazoles as potent dual-targeting bacterial DNA supercoiling inhibitors” (Bioorg Med Chem Lett, 2014)
